Data from article PMC6172054 (Cancer Science, 2018).
Read-outs that look alike come from different tables or passages of the source.

How the values were obtained:
[1] = Plasma pharmacokinetics of carfilzomib after 30-minute intravenous infusion; type: in vivo, human; conditions: for AUClast / T1/2 (terminal elimination half-life): mean ± SD, SD; for Tmax: median (minimum-maximum)
How it was run: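 Relapsed/refractory myeloma patients got a 30-min IV infusion of test compound with dexamethasone 40 mg. Plasma was sampled on Days 1 (20 mg/m2) and 15 (70 mg/m2) of Cycle 1: pre-infusion, 5 and 15 min after start, just before end, then 5, 15, 30 min and 1, 2, 4 h post-infusion. Per-patient parameters were summarised as mean ± SD, Tmax as median (min–max).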

multiple myeloma [2] = conditions: twice weekly carfilzomib monotherapy 20/45 or 20/56 mg/m^2; cited from earlier work
multiple myeloma [3] = conditions: twice weekly carfilzomib monotherapy 20/27 mg/m^2; cited from earlier work
[4] = Day 1 of Cycle 1, carfilzomib 20 mg/m^2 iv, N = 6
[5] = Day 15 of Cycle 1, carfilzomib 70 mg/m^2 iv, N = 5

CC(C)C[C@H](NC(=O)[C@H](CCc1ccccc1)NC(=O)CN1CCOCC1)C(=O)N[C@@H](Cc1ccccc1)C(=O)N[C@@H](CC(C)C)C(=O)[C@@]1(C)CO1 [carfilzomib]
AUClast [1, 4]: 355 ± 120 ng·h/mL
T1/2 (terminal elimination half-life) [1, 4]: 41 ± 15.1 min
Tmax [1, 4]: 0.575 (0.250‐0.617) h
AUClast [1, 5]: 1250 ± 285 ng·h/mL
T1/2 (terminal elimination half-life) [1, 5]: 54 ± 4.44 min
Tmax [1, 5]: 0.467 (0.250‐0.617) h
ORR (multiple myeloma [2]): 57.1%
ORR (multiple myeloma [3]): 22.5%
